Data published in ChEMBL document CHEMBL4732237, “Discovery of 4-alkoxy-2-aryl-6,7-dimethoxyquinolines as a new class of topoisomerase I inhibitors endowed with potent in vitro anticancer activity” (2021).

Columns and labels:
Type in all cases: functional
HOP-92 = assay: Growth inhibition of human HOP-92 cells incubated for 48 hrs by sulforhodamine B assay
How it was run: (§1)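 NCI five-dose screen covering 0.01–100 µM, prepared as 10-fold or ½-log dilutions from DMSO stock. Cells in RPMI 1640 with 5% FBS were exposed for 48 h at 37 °C after 24 h preincubation. Adherent cells were fixed with TCA (final 10%) and suspension cells were settled before fixing. Stain was SRB, read at 515 nm. GI50 = 50% reduction in net protein increase versus control, with Tz taken at drug addition.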

SK-MEL-5 = assay: Growth inhibition of human SK-MEL-5 cells incubated for 48 hrs by sulforhodamine B assay
How it was run: (§2)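 NCI five-dose screen (0.01–100 µM; five concentrations plus control). Cells grown in RPMI 1640/5% FBS/2 mM L-glutamine and preincubated 24 h, with time-zero plates TCA-fixed. Drug exposure 48 h at 37 °C, followed by SRB protein staining and reading at 515 nm. GI50 is the concentration at [(Ti-Tz)/(C-Tz)]×100 = 50.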

T47D = assay: Growth inhibition of human T47D cells incubated for 48 hrs by sulforhodamine B assay
How it was run: (§3)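 NCI five-dose assay, with drug stocks in DMSO diluted in medium to five concentrations (10-fold or ½-log series). Cells in RPMI 1640/5% FBS were pre-incubated 24 h, and time-zero plates were TCA-fixed at drug addition. After 48 h at 37 °C, cells were TCA-fixed, SRB-stained and read at 515 nm. GI50 is from [(Ti-Tz)/(C-Tz)]×100 = 50, TGI from Ti = Tz, and LC50 from [(Ti-Tz)/Tz]×100 = -50.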

CAKI-1 = assay: Growth inhibition of human CAKI-1 cells incubated for 48 hrs by sulforhodamine B assay; how it was run: as §1
U-251 = assay: Growth inhibition of human U-251 cells incubated for 48 hrs by sulforhodamine B assay; how it was run: as §3
HL-60(TB) = assay: Growth inhibition of human HL-60(TB) cells incubated for 48 hrs by sulforhodamine B assay
How it was run: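 NCI-60 five-dose screen. Cells in RPMI 1640 with 5% FBS and 2 mM L-glutamine were plated at 5000–40,000 cells/well and preincubated 24 h at 37 °C, 5% CO2. Drugs in DMSO were given at five serial 10-fold or ½-log dilutions for 48 h. Adherent cells fixed with 10% TCA (final); suspension cells fixed after settling. SRB stained; A515. GI50 from [(Ti-Tz)/(C-Tz)]x100 = 50.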

OVCAR-5 = assay: Growth inhibition of human OVCAR-5 cells incubated for 48 hrs by sulforhodamine B assay; how it was run: as §2
KM12 = assay: Growth inhibition of human KM12 cells incubated for 48 hrs by sulforhodamine B assay; how it was run: as §1
SNB-19 = assay: Growth inhibition of human SNB-19 cells incubated for 48 hrs by sulforhodamine B assay; how it was run: as §2
UO-31 = assay: Growth inhibition of human UO-31 cells incubated for 48 hrs by sulforhodamine B assay; how it was run: as §3
BT-549 = assay: Growth inhibition of human BT-549 cells incubated for 48 hrs by sulforhodamine B assay; how it was run: as §1
SF-268 = assay: Growth inhibition of human SF-268 cells incubated for 48 hrs by sulforhodamine B assay; how it was run: as §2
Malme-3M = assay: Growth inhibition of human Malme-3M cells incubated for 48 hrs by sulforhodamine B assay; how it was run: as §2
MDA-MB-231 = assay: Growth inhibition of human MDA-MB-231 cells incubated for 48 hrs by sulforhodamine B assay; how it was run: as §1
SF-295 = assay: Growth inhibition of human SF-295 cells incubated for 48 hrs by sulforhodamine B assay; how it was run: as §2
SK-OV-3 = assay: Growth inhibition of human SK-OV-3 cells incubated for 48 hrs by sulforhodamine B assay; how it was run: as §2
ACHN = assay: Growth inhibition of human ACHN cells incubated for 48 hrs by sulforhodamine B assay; how it was run: as §1
HCC 2998 = assay: Growth inhibition of human HCC 2998 cells incubated for 48 hrs by sulforhodamine B assay; how it was run: as §1
UACC-257 = assay: Growth inhibition of human UACC-257 cells incubated for 48 hrs by sulforhodamine B assay; how it was run: as §3
PC-3 = assay: Growth inhibition of human PC-3 cells incubated for 48 hrs by sulforhodamine B assay; how it was run: as §2
DU-145 = assay: Growth inhibition of human DU-145 cells incubated for 48 hrs by sulforhodamine B assay; how it was run: as §1
MDA-MB-468 = assay: Growth inhibition of human MDA-MB-468 cells incubated for 48 hrs by sulforhodamine B assay; how it was run: as §1
COLO 205 = assay: Growth inhibition of human COLO 205 cells incubated for 48 hrs by sulforhodamine B assay; how it was run: as §1
UACC-62 = assay: Growth inhibition of human UACC-62 cells incubated for 48 hrs by sulforhodamine B assay; how it was run: as §3
HCT-116 = assay: Growth inhibition of human HCT-116 cells incubated for 48 hrs by sulforhodamine B assay; how it was run: as §1
786-0 = assay: Growth inhibition of human 786-0 cells incubated for 48 hrs by sulforhodamine B assay; how it was run: as §1
EKVX = assay: Growth inhibition of human EKVX cells incubated for 48 hrs by sulforhodamine B assay; how it was run: as §1
LOX IMVI = assay: Growth inhibition of human LOX IMVI cells incubated for 48 hrs by sulforhodamine B assay; how it was run: as §1
SW-620 = assay: Growth inhibition of human SW-620 cells incubated for 48 hrs by sulforhodamine B assay; how it was run: as §3
SK-MEL-28 = assay: Growth inhibition of human SK-MEL-28 cells incubated for 48 hrs by sulforhodamine B assay; how it was run: as §2
A549 = assay: Growth inhibition of human A549 cells incubated for 48 hrs by sulforhodamine B assay; how it was run: as §1
TK-10 = assay: Growth inhibition of human TK-10 cells incubated for 48 hrs by sulforhodamine B assay; how it was run: as §3
NCI-H226 = assay: Growth inhibition of human NCI-H226 cells incubated for 48 hrs by sulforhodamine B assay; how it was run: as §2
OVCAR-8 = assay: Growth inhibition of human OVCAR-8 cells incubated for 48 hrs by sulforhodamine B assay; how it was run: as §2
SNB-75 = assay: Growth inhibition of human SNB-75 cells incubated for 48 hrs by sulforhodamine B assay; how it was run: as §2
HCT-29 = assay: Growth inhibition of human […] cells incubated for 48 hrs by sulforhodamine B assay; how it was run: as §1
OVCAR-3 = assay: Growth inhibition of human OVCAR-3 cells incubated for 48 hrs by sulforhodamine B assay; how it was run: as §2
NCI-H460 = assay: Growth inhibition of human NCI-H460 cells incubated for 48 hrs by sulforhodamine B assay; how it was run: as §2
RXF 393 = assay: Growth inhibition of human RXF 393 cells incubated for 48 hrs by sulforhodamine B assay; how it was run: as §2
SN12C = assay: Growth inhibition of human SN12C cells incubated for 48 hrs by sulforhodamine B assay; how it was run: as §2
Hs-578T = assay: Growth inhibition of human HS-578T cells incubated for 48 hrs by sulforhodamine B assay; how it was run: as §1
NCI-H322M = assay: Growth inhibition of human NCI-H322M cells incubated for 48 hrs by sulforhodamine B assay; how it was run: as §2

## COc1cc2nc(-c3ccc(Cl)cc3)cc(OCCCN3CCC(O)CC3)c2cc1OC
HOP-92
  GI50: 1250 nM
SK-MEL-5
  GI50: 1270 nM
T47D
  GI50: 2260 nM
CAKI-1
  GI50: 416 nM
U-251
  GI50: 2810 nM
HL-60(TB)
  GI50: 4270 nM
OVCAR-5
  GI50: 1160 nM
KM12
  GI50: 3130 nM
SNB-19
  GI50: 3190 nM
UO-31
  GI50: 1720 nM
BT-549
  GI50: 2790 nM
SF-268
  GI50: 3360 nM
Malme-3M
  GI50: 1890 nM
MDA-MB-231
  GI50: 665 nM
SF-295
  GI50: 1660 nM
SK-OV-3
  GI50: 3170 nM
ACHN
  GI50: 2430 nM
HCC 2998
  GI50: 1950 nM
UACC-257
  GI50: 2060 nM
PC-3
  GI50: 2020 nM
DU-145
  GI50: 2780 nM
MDA-MB-468
  GI50: 1560 nM
COLO 205
  GI50: 532 nM
UACC-62
  GI50: 1900 nM
HCT-116
  GI50: 1440 nM
786-0
  GI50: 3310 nM
EKVX
  GI50: 1330 nM
LOX IMVI
  GI50: 227 nM
  TGI: 589 nM
SW-620
  GI50: 3050 nM
SK-MEL-28
  GI50: 1490 nM
A549
  GI50: 2200 nM
TK-10
  GI50: 2140 nM
NCI-H226
  GI50: 1390 nM
OVCAR-8
  GI50: 2000 nM
SNB-75
  GI50: 1760 nM
HCT-29
  GI50: 700 nM
OVCAR-3
  GI50: 3240 nM
NCI-H460
  GI50: 955 nM
RXF 393
  GI50: 1220 nM
SN12C
  GI50: 1260 nM
Hs-578T
  GI50: 1910 nM
NCI-H322M
  GI50: 3220 nM

## COc1cc2nc(-c3ccc(C(F)(F)F)cc3)cc(OCCCN3CCCCC3)c2cc1OC
HOP-92
  GI50: 678 nM
SK-MEL-5
  GI50: 325 nM
  TGI: 1200 nM
T47D
  GI50: 454 nM
CAKI-1
  GI50: 272 nM
U-251
  GI50: 1100 nM
HL-60(TB)
  GI50: 2910 nM
OVCAR-5
  GI50: 710 nM
KM12
  GI50: 2920 nM
SNB-19
  GI50: 2820 nM
UO-31
  GI50: 2000 nM
BT-549
  GI50: 1480 nM
SF-268
  GI50: 3760 nM
Malme-3M
  GI50: 1260 nM
MDA-MB-231
  GI50: 536 nM
SF-295
  GI50: 530 nM
SK-OV-3
  GI50: 2300 nM
ACHN
  GI50: 1200 nM
HCC 2998
  GI50: 1280 nM
UACC-257
  GI50: 1700 nM
PC-3
  GI50: 1340 nM
DU-145
  GI50: 1840 nM
MDA-MB-468
  GI50: 1030 nM
COLO 205
  GI50: 406 nM
UACC-62
  GI50: 1820 nM
HCT-116
  GI50: 429 nM
786-0
  GI50: 2170 nM
EKVX
  GI50: 803 nM
LOX IMVI
  GI50: 162 nM
  TGI: 355 nM
SW-620
  GI50: 2910 nM
SK-MEL-28
  GI50: 1260 nM
A549
  GI50: 722 nM
TK-10
  GI50: 7800 nM
NCI-H226
  GI50: 370 nM
OVCAR-8
  GI50: 734 nM
SNB-75
  GI50: 1960 nM
HCT-29
  GI50: 415 nM
OVCAR-3
  GI50: 2440 nM
NCI-H460
  GI50: 595 nM
RXF 393
  GI50: 1090 nM
SN12C
  GI50: 668 nM
Hs-578T
  GI50: 2150 nM
NCI-H322M
  GI50: 8700 nM

## COc1cc2nc(-c3ccc(C(F)(F)F)cc3)cc(OCCCN3CCC(O)CC3)c2cc1OC
HOP-92
  GI50: 1680 nM
SK-MEL-5
  GI50: 1430 nM
T47D
  GI50: 2970 nM
CAKI-1
  GI50: 376 nM
U-251
  GI50: 2120 nM
HL-60(TB)
  GI50: 13900 nM
OVCAR-5
  GI50: 3140 nM
KM12
  GI50: 6870 nM
SNB-19
  GI50: 10500 nM
UO-31
  GI50: 2710 nM
BT-549
  GI50: 6590 nM
SF-268
  GI50: 5760 nM
Malme-3M
  GI50: 2650 nM
MDA-MB-231
  GI50: 919 nM
SF-295
  GI50: 1610 nM
SK-OV-3
  GI50: 10600 nM
ACHN
  GI50: 3180 nM
HCC 2998
  GI50: 4070 nM
UACC-257
  GI50: 2280 nM
PC-3
  GI50: 3660 nM
DU-145
  GI50: 4960 nM
MDA-MB-468
  GI50: 1630 nM
COLO 205
  GI50: 456 nM
UACC-62
  GI50: 2610 nM
HCT-116
  GI50: 671 nM
786-0
  GI50: 4720 nM
EKVX
  GI50: 1030 nM
LOX IMVI
  GI50: 190 nM
  TGI: 447 nM
SW-620
  GI50: 3530 nM
SK-MEL-28
  GI50: 2380 nM
A549
  GI50: 1650 nM
TK-10
  GI50: 11500 nM
NCI-H226
  GI50: 1590 nM
OVCAR-8
  GI50: 1660 nM
SNB-75
  GI50: 2580 nM
HCT-29
  GI50: 486 nM
OVCAR-3
  GI50: 6100 nM
NCI-H460
  GI50: 835 nM
RXF 393
  GI50: 1340 nM
SN12C
  GI50: 1440 nM
Hs-578T
  GI50: 3750 nM
NCI-H322M
  GI50: 10200 nM
